Measurements reported in ChEMBL document CHEMBL4823321, “Improving the Adjuvanticity of Small Molecule Immune Potentiators Using Covalently Linked NF-κB Modulators” (ACS Med Chem Lett, 2021).
Active and inactive are the calls of the source. The calls are words filed in the database; no cut-off is given here.

Assays:
BMDC = experiment: Modulator activity at NF-kappaB in C57BL/6 mouse BMDC cells assessed as increase in cell surface CD40 expression at 200 nM measured after 8 hrs by FACS analysis; assay type: cell-based; conditions: filed as modulator
Outline: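 Murine bone-marrow-derived dendritic cells incubated 8 h with compounds at 200 nM; cells stained for surface CD40 and quantified by flow cytometry.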

[1] = target: TLR7 and TLR8 (Mus musculus) (UniProt P58681+P58682); experiment: Agonist activity at TLR7/8 in mouse RAW-blue cells assessed as immune activation by measuring induction of NFkappaB activation at 500 nM measured after 24 hrs by quanti-blue SEAP reporter gene-based assay; assay type: cell-based; conditions: filed as agonist
Outline: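 RAW-Blue macrophages exposed to compounds at 500 nM for 24 h at 37 °C; NF-κB-driven reporter read-out; triplicate samples; one-way ANOVA against TLR7/8 SMIP.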

[2] = Toxicity in C57BL/6 mouse BMDC cells assessed as induction of inflammation by measuring increase in IL-6 secretion at 200 nM measured after 8 hrs by ELISA; assay type: cell-based; conditions: 0.2 µM
Outline: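 Murine bone-marrow-derived dendritic cells incubated 8 h with compounds at 200 nM; secreted IL-6 quantified by ELISA; triplicate; one-way ANOVA versus TLR7/8 SMIP.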

RAW264.7 [3] = experiment: Antioxidant activity in mouse RAW264.7 cells assessed as reduction in intracellular ROS level measured after 16 hrs by CM-H2DCFDA based flow cytometry analysis relative to TLR7/8 SMIP; assay type: functional
Outline: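 RAW macrophages incubated with compounds for 16 h, then loaded with CM-H2DCFDA; intracellular ROS fluorescence quantified by flow cytometry.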

RAW264.7 [4] = experiment: Inhibition of NO production in mouse RAW264.7 cells at 500 nM incubated for 16 hrs by Griess reagent based analysis; assay type: functional, cell-based
Outline: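 Nitrite measured with Griess reagent in supernatants of RAW macrophages incubated 16 h with 500 nM compounds; triplicate; one-way ANOVA versus TLR7/8 SMIP.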

RAW264.7 [5] = experiment: Inhibition of COX-2 expression in mouse RAW264.7 cells at 500 nM incubated for 16 hrs by western blot analysis; assay type: functional, cell-based
Outline: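 After 16 h with 500 nM compounds, RAW macrophages were lysed; proteins separated by SDS-PAGE, transferred to membrane and probed with anti-COX-2 antibody; triplicate.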

RAW264.7 [6] = experiment: Inhibition of iNOS expression in mouse RAW264.7 cells at 500 nM incubated for 16 hrs by western blot analysis; assay type: functional, cell-based
[7] = Systemic toxicity in C57BL/6 mouse assessed as increase in serum TNF-alpha level administered intramuscularly in presence of ovalbumin measured after 1 hr; conditions: in vivo, im
Outline: (§1)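 Mice vaccinated with ovalbumin admixed with adjuvant in PBS, i.m.; serum collected 1 h after injection for IL-6 and TNF-α; one-way ANOVA versus PBS control.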

Mus musculus [8] = experiment: Immuno-adjuvant activity in C57BL/6 mouse assessed as increase in levels of anti-OVA Ig (A+G+M) administered intramuscularly on day 1 and as booster dose on day 14 in presence of ovalbumin and measured on day 28 by ELISA; assay type: functional, organism-based; conditions: time 28.0 day
Outline: (§2)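 Ovalbumin plus adjuvant in PBS given i.m., boosted on day 14; sera collected at sacrifice on day 28 and anti-OVA antibodies measured; one-way ANOVA versus PBS control.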

Mus musculus [9] = experiment: Induction of T-cell immunity in C57BL/6 mouse splenocytes assessed as increase in CD3+CD8+ tetramer administered intramuscularly on day 1 and as booster dose on day 14 in presence of ovalbumin and SINFEKL MHC specific tetramer measured on day 28 by flow cytometric analysis; assay type: functional, cell-based; conditions: time 28.0 day
Splenocyte = experiment: Induction of innate immunity in C57BL/6 mouse naive splenocyte assessed as increase in cell proliferation at 3 uM measured after 48 hrs by MTT assay; assay type: functional, tissue-based
Outline: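 Naive splenocytes incubated 48 h with compounds to assess proliferation.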

[10] = Systemic toxicity in CT26 cells xenografted BALB/c mouse tumor model assessed as increase in serum TNF-alpha level at 20 nmol, IT and measured after 2 hrs; assay type: cell-based; conditions: in vivo, other
Outline: (§3)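 Subcutaneous CT-26 tumors established for 11 days, then compounds given by peritumoral injection; serum collected 2 h later for TNF-α and IL-6.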

[11] = Systemic toxicity in CT26 cells xenografted BALB/c mouse tumor model assessed as increase in serum IL-6 level at 20 nmol, IT and measured after 2 hrs; assay type: cell-based; conditions: in vivo, other; outline: as §3
[12] = Systemic toxicity in CT26 cells xenografted BALB/c mouse tumor model assessed as reduction in white blood count in peripheral blood at 20 nmol, IT and measured after 24 hrs by hematological analysis; assay type: cell-based; conditions: in vivo, other
Outline: (§4)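 Subcutaneous CT-26 tumors established for 11 days, then compounds given peritumorally; peripheral blood collected 24 h later for hematological analysis of white blood cell and lymphocyte counts.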

CT26 = experiment: Antitumor activity against mouse CT26 cells xenografted in BALB/c mouse assessed as survival rate at 20 nmol, IT administered on day 15,19 and 23 and measured on day 35; assay type: functional
Outline: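 Subcutaneous CT-26 colon carcinoma in mice. Once tumors were established at day 11, […], compounds were given by peritumoral injection, then three more injections every 4 days. Tumor size was measured every alternate day. Animals were euthanized when a tumor reached 20 mm in any linear dimension. Kaplan–Meier survival was followed until day 35.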

[13] = Systemic toxicity in C57BL/6 mouse assessed as increase in serum IL-6 level administered intramuscularly in presence of ovalbumin measured after 1 hr; conditions: in vivo, im; outline: as §1
Mus musculus [14] = experiment: Immuno-adjuvant activity in C57BL/6 mouse assessed as increase in levels of anti-OVA IgG administered intramuscularly on day 1 and as booster dose on day 14 in presence of ovalbumin and measured on day 28 by ELISA; assay type: functional, organism-based; conditions: time 28.0 day; outline: as §2
Mus musculus [15] = experiment: Immuno-adjuvant activity in C57BL/6 mouse assessed as increase in levels of anti-OVA IgA administered intramuscularly on day 1 and as booster dose on day 14 in presence of ovalbumin and measured on day 28 by ELISA; assay type: functional, organism-based; conditions: time 28.0 day
[16] = Systemic toxicity in CT26 cells xenografted BALB/c mouse tumor model assessed as reduction in lymphocyte count in peripheral blood at 20 nmol, IT and measured after 24 hrs by hematological analysis; assay type: cell-based; conditions: in vivo, other; outline: as §4

Chain of TLR7 and TLR8 (Mus musculus) (P58681 whole entry, looked up): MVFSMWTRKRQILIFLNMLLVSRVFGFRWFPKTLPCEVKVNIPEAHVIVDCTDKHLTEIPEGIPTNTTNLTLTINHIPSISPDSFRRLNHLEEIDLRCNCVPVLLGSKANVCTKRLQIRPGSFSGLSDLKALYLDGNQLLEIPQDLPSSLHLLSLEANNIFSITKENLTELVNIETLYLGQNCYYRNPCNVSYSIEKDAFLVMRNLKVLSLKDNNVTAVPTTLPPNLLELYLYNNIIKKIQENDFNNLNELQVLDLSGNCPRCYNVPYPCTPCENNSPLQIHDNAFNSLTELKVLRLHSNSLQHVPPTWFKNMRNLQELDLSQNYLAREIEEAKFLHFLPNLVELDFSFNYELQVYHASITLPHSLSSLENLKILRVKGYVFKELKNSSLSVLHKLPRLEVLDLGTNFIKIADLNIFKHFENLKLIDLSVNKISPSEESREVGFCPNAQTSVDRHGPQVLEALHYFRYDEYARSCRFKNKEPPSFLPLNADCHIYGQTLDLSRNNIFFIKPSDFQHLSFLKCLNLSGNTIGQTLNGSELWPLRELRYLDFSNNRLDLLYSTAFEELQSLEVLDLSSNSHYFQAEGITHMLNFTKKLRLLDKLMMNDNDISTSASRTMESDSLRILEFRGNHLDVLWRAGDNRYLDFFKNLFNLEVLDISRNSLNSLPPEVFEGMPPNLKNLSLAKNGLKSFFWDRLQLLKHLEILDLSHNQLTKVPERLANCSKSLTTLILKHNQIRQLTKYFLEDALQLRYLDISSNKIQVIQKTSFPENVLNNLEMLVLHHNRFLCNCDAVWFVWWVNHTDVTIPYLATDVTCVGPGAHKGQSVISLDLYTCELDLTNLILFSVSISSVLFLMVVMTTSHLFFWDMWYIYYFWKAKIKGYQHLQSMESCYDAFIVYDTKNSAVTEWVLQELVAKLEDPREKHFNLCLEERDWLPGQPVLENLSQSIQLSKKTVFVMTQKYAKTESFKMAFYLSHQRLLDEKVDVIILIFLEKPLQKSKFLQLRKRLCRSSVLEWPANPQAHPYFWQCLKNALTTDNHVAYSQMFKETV
Chain of TLR7 and TLR8 (Mus musculus) (P58682 whole entry, looked up): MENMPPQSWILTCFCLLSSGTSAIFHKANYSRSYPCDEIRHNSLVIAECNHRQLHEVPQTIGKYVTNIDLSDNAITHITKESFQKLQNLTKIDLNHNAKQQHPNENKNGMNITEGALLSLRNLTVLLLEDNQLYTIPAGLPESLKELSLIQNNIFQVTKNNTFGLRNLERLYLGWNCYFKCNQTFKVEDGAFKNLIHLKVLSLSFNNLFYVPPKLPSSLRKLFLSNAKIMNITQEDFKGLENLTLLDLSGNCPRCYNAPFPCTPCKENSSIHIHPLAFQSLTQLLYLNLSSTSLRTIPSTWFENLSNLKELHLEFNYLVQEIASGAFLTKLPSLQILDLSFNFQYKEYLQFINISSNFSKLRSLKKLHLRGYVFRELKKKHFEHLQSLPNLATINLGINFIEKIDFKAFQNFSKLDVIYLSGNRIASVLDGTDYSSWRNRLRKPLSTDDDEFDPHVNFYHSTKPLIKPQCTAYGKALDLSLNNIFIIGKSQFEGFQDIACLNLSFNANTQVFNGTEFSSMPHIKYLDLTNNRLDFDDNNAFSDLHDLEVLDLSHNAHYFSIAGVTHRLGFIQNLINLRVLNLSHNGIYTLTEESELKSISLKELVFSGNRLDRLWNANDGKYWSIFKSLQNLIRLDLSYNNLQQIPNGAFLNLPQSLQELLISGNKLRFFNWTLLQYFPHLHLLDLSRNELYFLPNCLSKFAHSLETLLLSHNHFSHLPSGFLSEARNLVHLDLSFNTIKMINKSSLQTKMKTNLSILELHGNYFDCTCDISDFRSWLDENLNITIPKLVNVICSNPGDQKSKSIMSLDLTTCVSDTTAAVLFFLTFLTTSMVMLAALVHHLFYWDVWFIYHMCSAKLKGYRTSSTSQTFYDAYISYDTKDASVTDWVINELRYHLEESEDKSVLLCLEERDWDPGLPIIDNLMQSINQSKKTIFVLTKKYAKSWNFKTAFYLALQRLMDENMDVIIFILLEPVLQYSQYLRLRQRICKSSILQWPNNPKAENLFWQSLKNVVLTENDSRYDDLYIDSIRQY

| SMILES | Activity (BMDC) | Activity [1] | Activity [2] | inhibition (INH) (RAW264.7 [3]) | inhibition (RAW264.7 [4]) | inhibition (RAW264.7 [5]) | inhibition (RAW264.7 [6]) | Activity [7] | Activity (Mus musculus [8]) | Activity (Mus musculus [9]) | Activity (Splenocyte) | Activity [10] | Activity [11] | Activity [12] | Activity (CT26; time 35.0 day) | Activity [13] | Activity (Mus musculus [14]) | Activity (Mus musculus [15]) | Activity [16] | Survival (CT26; time 35 day) |
| --- | --- | --- | --- | --- | --- | --- | --- | --- | --- | --- | --- | --- | --- | --- | --- | --- | --- | --- | --- | --- |
| CCCCc1nc2c(N)nc3ccccc3c2n1Cc1ccc(CNC(=O)NCCCCCC(=O)NCc2ccc(O)c(OC)c2)cc1 | Active | Active | Non-Toxic | 50% | Active | inactive | Active | Non-Toxic | Active | inactive | Active | Non-Toxic | Non-Toxic | Non-Toxic | Active | Non-Toxic | Active | Active | Non-Toxic |  |
| CCCCCCCCCCCCCCCCCC(=O)NCCCCOn1c(CCCC)nc2c(N)nc3ccccc3c21 [TELRATOLIMOD] |  |  |  |  |  |  |  |  |  |  |  | Non-Toxic | Non-Toxic | Non-Toxic |  |  |  |  | Non-Toxic |  |
| CCCCc1nc2c(N)nc3ccccc3c2n1Cc1ccc(CNC(=O)c2cccc(-c3cccc(O)c3)c2)cc1 | Active | Active | Non-Toxic | 50% | Active | inactive | Active | Non-Toxic |  | inactive | Active | Non-Toxic | Non-Toxic | Non-Toxic |  | Non-Toxic |  |  | Non-Toxic |  |
| CCCCc1nc2c(N)nc3ccccc3c2n1Cc1ccc(CNC(=O)NCCc2ccc(O)c(O)c2)cc1 | Active | Active | Non-Toxic | 50% | Active | inactive | Active | Non-Toxic | Active | inactive | Active | Non-Toxic | Non-Toxic | Non-Toxic |  | Non-Toxic | Active |  | Non-Toxic |  |
| CCOCc1nc2c(N)nc3ccccc3c2n1CC(C)(C)O [RESIQUIMOD] |  |  |  |  |  |  |  |  |  |  |  | Toxic | Toxic | Toxic |  |  |  |  | Toxic |  |
| CCCCc1nc2c(N)nc3ccccc3c2n1Cc1ccc(CNC(=O)NCCCNC(=O)/C=C/c2ccc(O)c(OC)c2)cc1 | Active | Active | Non-Toxic | 50% | Active | inactive | Active |  |  |  | Active | Toxic | Toxic | Toxic |  |  |  |  | Toxic | 80% |
| CCCCc1nc2c(N)nc3ccccc3c2n1Cc1ccc(CNC(=O)c2ccc(-c3cccc(O)c3)cc2O)cc1 | Active | Active | Toxic | 50% | Active | inactive | Active |  |  |  | Active | Non-Toxic | Non-Toxic | Non-Toxic |  |  |  |  | Non-Toxic |  |
| CCCCc1nc2c(N)nc3ccccc3c2n1Cc1ccc(CNC(=O)c2cc(-c3ccc(O)cc3)ccc2O)cc1 | Active | Active | Toxic | 50% | Active | inactive | Active |  |  |  | Active |  | Non-Toxic |  |  |  |  |  | Non-Toxic |  |
| CCCCc1nc2c(N)nc3ccccc3c2n1Cc1ccccc1 | Active | Active | Toxic |  |  |  |  |  |  |  | Active | Toxic | Toxic | Toxic |  |  |  |  | Toxic |  |
